This is an account of results in ChEMBL document CHEMBL4825671, “Design, synthesis and biological evaluation of novel FXIa inhibitors with 2-phenyl-1H-imidazole-5-carboxamide moiety as P1 fragment” (Eur J Med Chem, 2021).

Assay [1] has as its target Coagulation factor XI (Homo sapiens, UniProt P03951). Briefly: Binding affinity to coagulation factor 11a (unknown origin) assessed as inhibition constant using (p-Glu-Pro-Arg-pNa,HCl) as substrate preincubated for 5 mins followed by substrate addition and measured after 10 mins.
In assay [2] the target is T1, Coagulation factor VII (Homo sapiens, UniProt P08709).
T1 sequence (P08709 whole entry): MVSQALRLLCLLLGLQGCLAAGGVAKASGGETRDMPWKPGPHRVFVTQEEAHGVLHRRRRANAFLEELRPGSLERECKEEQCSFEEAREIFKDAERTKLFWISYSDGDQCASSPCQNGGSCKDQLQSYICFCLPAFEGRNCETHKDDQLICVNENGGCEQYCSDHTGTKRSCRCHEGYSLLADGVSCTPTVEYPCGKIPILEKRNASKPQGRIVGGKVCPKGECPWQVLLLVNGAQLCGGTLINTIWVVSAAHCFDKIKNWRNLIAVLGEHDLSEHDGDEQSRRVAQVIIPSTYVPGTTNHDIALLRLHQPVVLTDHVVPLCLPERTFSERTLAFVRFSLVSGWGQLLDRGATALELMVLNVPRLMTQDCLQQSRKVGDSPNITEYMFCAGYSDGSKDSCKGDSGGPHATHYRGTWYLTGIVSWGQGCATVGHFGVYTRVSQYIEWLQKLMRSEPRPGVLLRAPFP
Description: Binding affinity to coagulation factor 7a (unknown origin) assessed as inhibition constant using CH3SO2-D-CHA-But-Arg-pNA,ACOH as substrate preincubated for 10 mins followed by substrate addition and further incubated for 10 mins. An outline of the steps: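 FVIIa was preincubated with compound or blank buffer at 37 °C for 10 min. Chromogenic substrate was added and absorbance read at 405 nm. Compounds came from DMSO stocks (10 mM) diluted in assay buffer. IC50 was derived from a concentration range.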

In assay [3] the target is Coagulation factor X (Homo sapiens, UniProt P00742). Description: Binding affinity to coagulation factor 10a (unknown origin) assessed as inhibition constant using CH3OCO-D-CHA-Gly-Arg-pNA,ACOH as substrate preincubated for 10 mins followed by substrate addition. In outline: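 FXa was preincubated with compound or blank buffer at 25 °C for 10 min. Chromogenic substrate was added and absorbance read at 405 nm. Compounds came from DMSO stocks (10 mM) diluted in assay buffer. IC50 was derived from a concentration range.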

Assay [4] in a line: Binding affinity to thrombin (unknown origin) assessed as inhibition constant using H-D-Phe-Pip-Arg-pNA,2HCl as substrate preincubated for 10 mins followed by substrate addition. Further details: species or system Homo sapiens. In outline: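 Thrombin was preincubated with compound or blank buffer at 25 °C for 10 min. Chromogenic substrate was added and absorbance read at 405 nm. Compounds came from DMSO stocks (10 mM) diluted in assay buffer. IC50 was derived from a concentration range.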

The species entered for assay [5] is Homo sapiens. Briefly: Selectivity ratio of Ki for coagulation factor 7a (unknown origin) to Ki for coagulation factor 11a (unknown origin).
The species named for assay [6] is Homo sapiens. Briefly: Selectivity ratio of Ki for coagulation factor 10a (unknown origin) to Ki for coagulation factor 11a (unknown origin).
For assay [7], the species on record is Homo sapiens. Briefly: Selectivity ratio of Ki for thrombin (unknown origin) to Ki for coagulation factor 11a (unknown origin).
The species named for assay [8] is Homo sapiens. Description: Selectivity ratio of Ki for plasma kallikrein (unknown origin) to Ki for coagulation factor 11a (unknown origin).
Assay [9] is filed under the species Homo sapiens. Description: Competitive inhibition of coagulation factor 11a (unknown origin) assessed as Km at 0.005 uM using varying levels (p-Glu-Pro-Arg-pNa,HCl) as substrate by Lineweaver-Burk plot analysis. In outline: (§1)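 Same FXIa assay (37 °C, 5 min preincubation, 405 nm read), run at four substrate levels with final concentrations of 42.5, 85, 170 and 340. Km and Vmax were taken from a Lineweaver-Burk plot using the Michaelis-Menten relationship.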

Assay [10] is filed under the species Homo sapiens. Briefly: Competitive inhibition of coagulation factor 11a (unknown origin) assessed as Km at 0.01 uM using varying levels (p-Glu-Pro-Arg-pNa,HCl) as substrate by Lineweaver-Burk plot analysis. In outline:
as §1

The species entered for assay [11] is Homo sapiens. Briefly: Competitive inhibition of coagulation factor 11a (unknown origin) assessed as Km at 0.02 uM using varying levels (p-Glu-Pro-Arg-pNa,HCl) as substrate by Lineweaver-Burk plot analysis. An outline of the steps: as §1
Assay [12] is filed under the species Homo sapiens. Description: Competitive inhibition of coagulation factor 11a (unknown origin) assessed as Km at 0.04 uM using varying levels (p-Glu-Pro-Arg-pNa,HCl) as substrate by Lineweaver-Burk plot analysis. An outline of the steps:
as §1

Assay [13] is filed under the species Homo sapiens. Description: Competitive inhibition of coagulation factor 11a (unknown origin) assessed as Vmax at 0.005 to 0.04 uM using varying levels (p-Glu-Pro-Arg-pNa,HCl) as substrate by Lineweaver-Burk plot analysis. Particulars: dose 0.005-0.04 µM. An outline of the steps:
as §1

The species entered for assay [14] is Homo sapiens. Briefly: Competitive inhibition of coagulation factor 11a (unknown origin) using varying levels (p-Glu-Pro-Arg-pNa,HCl) as substrate by Lineweaver-Burk plot analysis. The following applies: dose 0.005-0.04 µM. In outline: as §1
Assay [15] deals with Oryctolagus cuniculus. Briefly: Antithrombotic activity in New Zealand White rabbit model of AV-shunt induced thrombosis assessed as reduction in thrombosis weight by measuring inhibition of thrombosis formation at 0.5 mg/kg, administered as iv bolus dose and subsequently followed by 0.8 mg/kg/hr as iv infusion relative to control. The format is functional. An outline of the steps:
(§2)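 Male New Zealand White rabbits under urethane anesthesia (1.25 g/kg). A control-period AV shunt gave the baseline thrombus wet weight, found by subtraction. The compound in saline vehicle was then given as an IV bolus followed by continuous IV infusion via the jugular vein. A new AV shunt ran for 40 min. Result is % inhibition of thrombus formation, treatment versus control period. Three rabbits per group.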

For assay [16], the system named is Oryctolagus cuniculus. Description: Antithrombotic activity in New Zealand White rabbit model of AV-shunt induced thrombosis assessed as reduction in thrombosis weight by measuring inhibition of thrombosis formation at 2.5 mg/kg, administered as iv bolus dose and subsequently followed by 4 mg/kg/hr as iv infusion relative to control. Format: functional. An outline of the steps:
as §2

Assay [17] relates to Oryctolagus cuniculus. Description: Antithrombotic activity in New Zealand White rabbit model of AV-shunt induced thrombosis assessed as reduction in thrombosis weight by measuring inhibition of thrombosis formation at 5 mg/kg, administered as iv bolus dose and subsequently followed by 8 mg/kg/hr as iv infusion relative to control. Format: functional. In outline: as §2
Assay [18] concerns the target Plasma kallikrein (Homo sapiens, UniProt P03952). Briefly: Binding affinity to plasma kallikrein (unknown origin) assessed as inhibition constant using D-Pro-Phe,Arg,pNa,2HCl as substrate preincubated for 15 mins followed by substrate addition.

Plasma kallikrein, sequence (P03952 20-390 limits assumed): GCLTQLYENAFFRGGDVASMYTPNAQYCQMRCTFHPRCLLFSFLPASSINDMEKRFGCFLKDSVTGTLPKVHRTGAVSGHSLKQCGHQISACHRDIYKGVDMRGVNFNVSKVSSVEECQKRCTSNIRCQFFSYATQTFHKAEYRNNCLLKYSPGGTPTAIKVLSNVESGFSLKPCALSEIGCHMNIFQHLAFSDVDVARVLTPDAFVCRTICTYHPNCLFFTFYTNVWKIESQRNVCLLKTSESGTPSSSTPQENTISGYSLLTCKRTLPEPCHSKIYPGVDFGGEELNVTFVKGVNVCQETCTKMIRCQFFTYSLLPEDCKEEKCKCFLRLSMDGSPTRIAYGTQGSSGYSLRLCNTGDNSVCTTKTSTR
Plasma kallikrein, sequence (P03952 391-638 limits assumed): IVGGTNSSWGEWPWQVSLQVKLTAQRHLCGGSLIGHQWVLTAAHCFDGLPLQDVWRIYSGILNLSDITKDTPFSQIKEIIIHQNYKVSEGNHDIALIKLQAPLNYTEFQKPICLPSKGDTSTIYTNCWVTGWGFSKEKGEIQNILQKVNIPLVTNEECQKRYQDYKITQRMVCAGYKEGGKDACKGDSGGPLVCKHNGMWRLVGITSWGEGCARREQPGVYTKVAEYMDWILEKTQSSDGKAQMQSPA
Coagulation factor X, sequence (P00742 41-179 limits assumed): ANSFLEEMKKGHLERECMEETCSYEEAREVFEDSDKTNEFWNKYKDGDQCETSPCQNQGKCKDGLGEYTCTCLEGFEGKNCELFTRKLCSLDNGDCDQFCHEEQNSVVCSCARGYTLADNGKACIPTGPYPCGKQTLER
Coagulation factor X, sequence (P00742 235-488 limits assumed): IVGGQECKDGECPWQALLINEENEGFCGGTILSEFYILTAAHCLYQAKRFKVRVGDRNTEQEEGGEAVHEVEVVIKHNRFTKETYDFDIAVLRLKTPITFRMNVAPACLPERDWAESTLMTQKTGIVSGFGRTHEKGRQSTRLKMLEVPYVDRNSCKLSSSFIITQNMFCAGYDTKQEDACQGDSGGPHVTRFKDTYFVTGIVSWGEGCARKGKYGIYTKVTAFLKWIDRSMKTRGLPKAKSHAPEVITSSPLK
Coagulation factor XI, sequence (P03951 19-387 limits assumed): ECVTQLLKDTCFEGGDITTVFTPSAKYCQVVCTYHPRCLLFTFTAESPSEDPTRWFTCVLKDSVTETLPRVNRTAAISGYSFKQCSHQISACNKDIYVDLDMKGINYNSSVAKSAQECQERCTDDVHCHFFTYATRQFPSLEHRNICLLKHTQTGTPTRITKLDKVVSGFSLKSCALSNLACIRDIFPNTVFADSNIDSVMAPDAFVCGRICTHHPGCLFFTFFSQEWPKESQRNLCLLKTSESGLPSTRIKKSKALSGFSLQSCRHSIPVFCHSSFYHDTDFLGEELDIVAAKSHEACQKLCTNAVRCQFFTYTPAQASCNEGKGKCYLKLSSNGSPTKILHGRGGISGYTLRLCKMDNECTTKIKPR
Coagulation factor XI, sequence (P03951 388-625 limits assumed): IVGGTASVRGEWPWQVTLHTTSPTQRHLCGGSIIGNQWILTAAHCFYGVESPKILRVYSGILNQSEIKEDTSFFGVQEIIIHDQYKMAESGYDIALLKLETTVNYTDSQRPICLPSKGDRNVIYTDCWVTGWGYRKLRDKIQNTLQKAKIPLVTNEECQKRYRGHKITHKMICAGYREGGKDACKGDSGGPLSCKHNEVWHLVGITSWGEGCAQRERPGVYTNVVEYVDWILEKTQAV

By Ki is commonly meant a measure of affinity in units of concentration, obtained from inhibition or displacement. One may read the Km as the substrate concentration at which the rate is half of its maximum. The term Vmax denotes the rate approached at saturating substrate. In the case of `Cc1nc(-c2cccc(Cl)c2F)n(O)c1C(=O)N[C@@H](Cc1ccc(NC(=O)C2CC2C)cc1)C(=O)Nc1ccc2[nH]c(C(=O)O)cc2c1` (stereo partly drawn), the Ki in assay [1] was 9 nM; in assay [2] it was 4190 nM; in [3], > 8000 nM; in [4], > 12500 nM; in [18] it was 192 nM. For the same compound, the Ratio Ki in assay [5] is > 400; in assay [6], > 400; in assay [7] it was > 400; in assay [8], 21.3. Besides, the Km in [9] came to 45.5 µM; in [10] it was 60.3 µM; in assay [11] it was 89.9 µM; in assay [12], 128 µM. For the same compound, the Vmax in assay [13] is 0.17 µM/min. Moreover, the inhibition entry in assay [14] is “Dose-Dependent Effect”. Moreover, the “inhibition (INH)” value in assay [15] is 26.8%; in [16], 42.67%; in [17], 51.04%.
